Source: ChEMBL document CHEMBL4251703, “Linker Variation and Structure-Activity Relationship Analyses of Carboxylic Acid-based Small Molecule STAT3 Inhibitors” (ACS Med Chem Lett, 2018)
Values after ≈ are worked out from the molar mass of the structure shown. Blank lines part the entries; values can stand above or below the compound they belong to. Active and inactive are the calls of the source. The rule behind the calls is not given here.

Experiments:
[1] = biological target: Signal transducer and activator of transcription 3 (Homo sapiens) (UniProt P40763); assay: Inhibition of STAT3 in human MDA-MB-231 cells assessed as reduction in p-STAT3(Y705) level at 5 uM after 1 to 24 hrs by immunoblot analysis; assay type: cell-based
Sequence of Signal transducer and activator of transcription 3 (Homo sapiens) (P40763 whole entry): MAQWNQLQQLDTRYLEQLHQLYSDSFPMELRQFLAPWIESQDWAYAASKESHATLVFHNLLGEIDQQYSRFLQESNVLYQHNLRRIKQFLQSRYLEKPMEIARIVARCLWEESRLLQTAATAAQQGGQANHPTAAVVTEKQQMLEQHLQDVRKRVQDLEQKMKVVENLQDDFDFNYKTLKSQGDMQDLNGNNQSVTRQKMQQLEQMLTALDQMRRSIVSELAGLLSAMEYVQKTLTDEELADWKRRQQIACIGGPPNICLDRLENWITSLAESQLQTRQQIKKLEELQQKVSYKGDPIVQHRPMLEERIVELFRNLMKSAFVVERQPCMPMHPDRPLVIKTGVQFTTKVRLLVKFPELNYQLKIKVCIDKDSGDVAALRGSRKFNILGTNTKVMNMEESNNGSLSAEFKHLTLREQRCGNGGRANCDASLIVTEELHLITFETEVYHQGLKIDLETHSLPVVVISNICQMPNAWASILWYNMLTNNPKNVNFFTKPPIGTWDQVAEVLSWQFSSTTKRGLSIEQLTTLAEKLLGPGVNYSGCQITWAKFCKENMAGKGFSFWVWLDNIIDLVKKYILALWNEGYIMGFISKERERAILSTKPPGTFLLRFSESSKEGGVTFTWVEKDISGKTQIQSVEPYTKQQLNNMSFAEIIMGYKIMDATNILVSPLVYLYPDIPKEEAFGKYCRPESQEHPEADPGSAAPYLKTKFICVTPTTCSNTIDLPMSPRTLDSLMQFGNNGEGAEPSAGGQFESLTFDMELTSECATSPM

[2] = biological target: Signal transducer and activator of transcription 3 (Homo sapiens) (UniProt P40763); assay: Inhibition of STAT3 in human MDA-MB-468 cells assessed as reduction in p-STAT3(Y705) level at 5 uM after 1 to 24 hrs by immunoblot analysis; assay type: cell-based
MDA-MB-231 [3] = assay: Cytotoxicity against human MDA-MB-231 cells harboring active STAT3 assessed as decrease in cell viability up to 10 uM after 72 hrs by CyQuant dye based assay; assay type: functional
Outline: (§1)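 Cells were grown in 96-well format and treated once with 0–10 μM compound for 72 h. Viable cells were quantified by CyQuant proliferation assay and plotted as % viability against concentration. Data are mean ± SD of three independent determinations.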

MDA-MB-468 = assay: Cytotoxicity against human MDA-MB-468 cells harboring active STAT3 assessed as decrease in cell viability up to 10 uM after 72 hrs by CyQuant dye based assay; assay type: functional; outline: as §1
MDA-MB-231 [4] = assay: Cytotoxicity against human MDA-MB-231 cells harboring active STAT3 assessed as decrease in cell viability up to 5 uM after 72 hrs by trypan blue exclusion based phase-contrast microscopy; assay type: functional
MCF7 = assay: Cytotoxicity against human MCF7 cells assessed as decrease in cell viability up to 10 uM after 72 hrs by CyQuant dye based assay; assay type: functional; outline: as §1
[5] = Cytotoxicity against human AR7119 cells assessed as decrease in cell viability up to 20 uM after 48 hrs by MTT assay; assay type: cell-based
[6] = biological target: Signal transducer and activator of transcription 3 (Mus musculus) (UniProt P42227); assay: (§2) Inhibition of STAT3 DNA binding activity in mouse NIH/3T3 nuclear extract preincubated for 30 mins followed by [32P]hSIE addition measured after 30 mins by electrophoretic mobility shift assay
Sequence of Signal transducer and activator of transcription 3 (Mus musculus) (P42227 whole entry): as the sequence (P40763 whole entry) above, with E760D counted along it
Outline: (§3)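 STAT3 DNA-binding was measured by EMSA using nuclear extracts of equal total protein from v-Src-transformed fibroblasts containing activated STAT3. Extracts were preincubated for 30 min with 0–100 μM compound, then incubated with radiolabeled hSIE probe.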

[7] = biological target: Signal transducer and activator of transcription 3 (Homo sapiens) (UniProt P40763); assay: Inhibition of STAT3 in human MDA-MB-231 cells assessed as reduction in p-STAT3(Y705) level at 10 uM after 1 hr by immunoblot analysis; assay type: cell-based
MDA-MB-231 [8] = assay: Anticlonogenic activity against human MDA-MB-231 cells up to 3 uM after 4 hrs by crystal violet staining based assay; assay type: functional, cell-based
Outline: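 Single-cell cultures of MDA-MB-231 cells were treated once and cultured until large colonies were visible. Colonies were then stained with crystal violet, counted and plotted.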

MDA-MB-231 [9] = assay: Antimigratory activity against human MDA-MB-231 cells at 8 uM after 22 to […] hrs by inverted fluorescence microscope; assay type: functional, cell-based
Outline: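 Confluent MDA-MB-231 cultures were wounded and treated once with or without 8 μM compound. Migration into the denuded area was followed over 23 h and imaged. Controls received 0.05% DMSO.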

[10] = Half life in human liver microsomes; assay type: ADME, microsome
[11] = Half life in mouse liver microsomes; assay type: ADME, microsome
[12] = Apparent permeability of the compound from apical to basolateral side in human Caco2 cells; assay type: ADME, cell-based; conditions: Caco-2
[13] = Solubility of the compound in PBS at pH 7.4; assay type: physicochemical
Outline: (§4)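 Aqueous solubility was determined in pH 7.4 PBS and in pH 6.8 buffered simulated intestinal fluid, reported in μg/mL.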

[14] = Solubility of the compound in simulated intestinal fluid at pH 6.8; assay type: physicochemical; outline: as §4
[15] = biological target: Signal transducer and activator of transcription 3 (Homo sapiens) (UniProt P40763); assay: Inhibition of STAT3 DNA binding activity in human MDA-MB-231 nuclear extract at 10 uM after 3 hrs by electrophoretic mobility shift assay
Outline: (§5)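 MDA-MB-231 breast cancer cells were exposed to 10 μM compound for 1, 3 or 24 h. Nuclear extracts of equal total protein were then assayed for STAT3 DNA-binding by EMSA.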

[16] = biological target: Signal transducer and activator of transcription 3 (Homo sapiens) (UniProt P40763); assay: Inhibition of STAT3 DNA binding activity in human MDA-MB-231 nuclear extract at 10 uM after 1 hr by electrophoretic mobility shift assay; outline: as §5
[17] = biological target: Signal transducer and activator of transcription 3 (Homo sapiens) (UniProt P40763); assay: Inhibition of STAT3 DNA binding activity in human MDA-MB-231 nuclear extract at 10 uM after 24 hrs by electrophoretic mobility shift assay; outline: as §5
[18] = biological target: Signal transducer and activator of transcription 3 (Mus musculus, UniProt P42227); assay: as §2; outline: as §3
Sequence of Signal transducer and activator of transcription 3 (P42227 whole entry): as the sequence (P40763 whole entry) above, with E760D counted along it

[19] = biological target: Signal transducer and activator of transcription 3 (Homo sapiens) (UniProt P40763); assay: Inhibition of STAT3 DNA binding activity in human MDA-MB-468 nuclear extract at 5 uM after 24 hrs by electrophoretic mobility shift assay
Outline: (§6)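 MDA-MB-468 cells received 5 μM compound for 3 or 24 h. STAT3 DNA-binding in nuclear extracts of equal total protein was then analysed by EMSA.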

[20] = biological target: Tyrosine-protein kinase JAK2 (Homo sapiens) (UniProt O60674); assay: Inhibition of JAK2 phosphorylation in human MDA-MB-231 cells at 5 uM after 24 hrs by immunoblot analysis; assay type: cell-based
Sequence of Tyrosine-protein kinase JAK2 (Homo sapiens) (O60674 whole entry): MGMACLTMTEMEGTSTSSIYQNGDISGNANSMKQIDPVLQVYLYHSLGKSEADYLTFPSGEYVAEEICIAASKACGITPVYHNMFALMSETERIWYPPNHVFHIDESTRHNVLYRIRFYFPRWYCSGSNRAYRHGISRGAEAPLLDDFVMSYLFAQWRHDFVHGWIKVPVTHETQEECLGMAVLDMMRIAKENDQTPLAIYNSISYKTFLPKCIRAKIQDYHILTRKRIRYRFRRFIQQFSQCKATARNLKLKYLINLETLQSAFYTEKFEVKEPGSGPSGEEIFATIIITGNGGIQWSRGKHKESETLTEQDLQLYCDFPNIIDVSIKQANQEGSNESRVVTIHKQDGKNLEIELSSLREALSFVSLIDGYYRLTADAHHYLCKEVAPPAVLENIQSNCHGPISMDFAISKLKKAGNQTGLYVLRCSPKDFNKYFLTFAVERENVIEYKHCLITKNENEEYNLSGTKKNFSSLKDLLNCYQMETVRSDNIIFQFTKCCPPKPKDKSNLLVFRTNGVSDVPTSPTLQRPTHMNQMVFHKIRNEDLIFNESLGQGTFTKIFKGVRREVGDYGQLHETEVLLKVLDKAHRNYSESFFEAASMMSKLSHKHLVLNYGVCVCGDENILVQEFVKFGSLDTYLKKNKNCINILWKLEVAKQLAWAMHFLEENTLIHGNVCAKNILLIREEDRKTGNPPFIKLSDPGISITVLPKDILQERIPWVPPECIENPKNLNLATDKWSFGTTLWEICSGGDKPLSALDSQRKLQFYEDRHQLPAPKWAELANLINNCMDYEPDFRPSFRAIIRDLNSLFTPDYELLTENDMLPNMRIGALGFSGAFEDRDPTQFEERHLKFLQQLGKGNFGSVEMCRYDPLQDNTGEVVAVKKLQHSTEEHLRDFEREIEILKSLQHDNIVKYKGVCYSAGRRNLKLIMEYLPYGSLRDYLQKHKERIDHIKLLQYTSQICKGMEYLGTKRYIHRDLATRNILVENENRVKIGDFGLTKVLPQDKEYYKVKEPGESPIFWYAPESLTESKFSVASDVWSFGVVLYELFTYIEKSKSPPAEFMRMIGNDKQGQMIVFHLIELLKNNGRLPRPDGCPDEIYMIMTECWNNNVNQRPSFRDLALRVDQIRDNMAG

[21] = biological target: Proto-oncogene tyrosine-protein kinase Src (Homo sapiens) (UniProt P12931); assay: Inhibition of SRC phosphorylation in human MDA-MB-231 cells at 5 uM after 24 hrs by immunoblot analysis; assay type: cell-based
Sequence of Proto-oncogene tyrosine-protein kinase Src (Homo sapiens) (P12931 2-536 limits assumed): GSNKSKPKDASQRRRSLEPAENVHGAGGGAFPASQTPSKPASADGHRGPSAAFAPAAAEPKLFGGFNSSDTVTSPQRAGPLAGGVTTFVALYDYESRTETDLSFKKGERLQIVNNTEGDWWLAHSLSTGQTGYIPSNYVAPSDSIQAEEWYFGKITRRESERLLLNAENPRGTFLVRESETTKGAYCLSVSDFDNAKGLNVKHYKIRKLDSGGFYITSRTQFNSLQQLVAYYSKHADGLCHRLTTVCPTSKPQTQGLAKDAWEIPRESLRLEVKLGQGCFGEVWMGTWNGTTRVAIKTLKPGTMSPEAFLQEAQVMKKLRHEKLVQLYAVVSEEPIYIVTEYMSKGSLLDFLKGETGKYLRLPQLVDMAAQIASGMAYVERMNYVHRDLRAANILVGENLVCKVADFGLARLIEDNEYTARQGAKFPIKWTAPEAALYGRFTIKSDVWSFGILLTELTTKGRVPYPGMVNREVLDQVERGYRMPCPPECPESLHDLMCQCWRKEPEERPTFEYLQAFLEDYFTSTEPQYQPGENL

[22] = biological target: Mitogen-activated protein kinase; ERK1/ERK2 (Homo sapiens) (UniProt P27361+P28482); assay: Inhibition of ERK1/2 phosphorylation in human MDA-MB-231 cells at 5 uM after 24 hrs by immunoblot analysis; assay type: cell-based
Sequence of Mitogen-activated protein kinase; ERK1/ERK2 (Homo sapiens) (P27361 whole entry, looked up): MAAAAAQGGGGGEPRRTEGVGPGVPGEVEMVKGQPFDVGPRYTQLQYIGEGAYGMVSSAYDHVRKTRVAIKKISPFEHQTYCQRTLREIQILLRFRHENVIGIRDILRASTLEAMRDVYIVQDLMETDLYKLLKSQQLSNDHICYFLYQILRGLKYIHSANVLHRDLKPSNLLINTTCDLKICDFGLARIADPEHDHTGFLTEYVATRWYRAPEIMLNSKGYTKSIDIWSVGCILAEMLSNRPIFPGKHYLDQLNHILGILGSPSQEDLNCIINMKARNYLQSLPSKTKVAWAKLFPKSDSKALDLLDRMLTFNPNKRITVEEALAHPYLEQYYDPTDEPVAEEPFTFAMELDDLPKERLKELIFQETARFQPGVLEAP
Sequence of Mitogen-activated protein kinase; ERK1/ERK2 (Homo sapiens) (P28482 whole entry, looked up): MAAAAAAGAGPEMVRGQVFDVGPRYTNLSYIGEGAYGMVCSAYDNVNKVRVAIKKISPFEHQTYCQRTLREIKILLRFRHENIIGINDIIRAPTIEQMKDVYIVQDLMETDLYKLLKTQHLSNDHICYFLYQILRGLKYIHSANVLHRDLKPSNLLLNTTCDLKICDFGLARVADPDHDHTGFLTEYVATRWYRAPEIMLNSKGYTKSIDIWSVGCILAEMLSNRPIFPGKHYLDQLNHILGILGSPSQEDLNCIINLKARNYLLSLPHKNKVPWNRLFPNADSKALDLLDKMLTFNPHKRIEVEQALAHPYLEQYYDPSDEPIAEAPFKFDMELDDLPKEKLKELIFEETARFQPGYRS

[23] = biological target: Signal transducer and activator of transcription 3 (Homo sapiens) (UniProt P40763); assay: Inhibition of STAT3 DNA binding activity in human MDA-MB-468 nuclear extract at 5 uM after 3 to 24 hrs by electrophoretic mobility shift assay; outline: as §6
[24] = biological target: Signal transducer and activator of transcription 3 (Homo sapiens) (UniProt P40763); assay: Inhibition of STAT3 in human C8161 cells assessed as reduction in p-STAT3(Y705) level at 10 to 20 uM after 1 to 3 hrs by immunoblot analysis; assay type: cell-based
[25] = biological target: Signal transducer and activator of transcription 3 (Homo sapiens) (UniProt P40763); assay: Inhibition of STAT3 in human 1205 Lu cells assessed as reduction in p-STAT3(Y705) level at 10 to 20 uM after 1 to 3 hrs by immunoblot analysis; assay type: cell-based
[26] = biological target: Signal transducer and activator of transcription 3 (Homo sapiens) (UniProt P40763); assay: Inhibition of STAT3 in human UACC-903 cells assessed as reduction in p-STAT3(Y705) level at 10 to 20 uM after 1 to 3 hrs by immunoblot analysis; assay type: cell-based
Homo sapiens [27] = species: Homo sapiens; assay: Cytotoxicity against human C8161 cells harboring active STAT3 assessed as decrease in cell viability up to 20 uM after 48 hrs by MTT assay; assay type: functional, cell-based
Homo sapiens [28] = species: Homo sapiens; assay: Cytotoxicity against human 1205 Lu cells harboring active STAT3 assessed as decrease in cell viability up to 20 uM after 48 hrs by MTT assay; assay type: functional, cell-based
Homo sapiens [29] = species: Homo sapiens; assay: Cytotoxicity against human C81-61 cells harboring active STAT3 assessed as decrease in cell viability up to 20 uM after 48 hrs by MTT assay; assay type: functional, cell-based

p-STAT3(Y705) reduction (qualitative call) [1]: Active | inhibition [2]: Active
Structure (SMILES): C[C@H](C(=O)N(Cc1ccc(C2CCCCC2)cc1)c1ccc(C(=O)O)cc1F)N(C)S(=O)(=O)c1c(F)c(F)c(F)c(F)c1F
Activity (MDA-MB-231 [3]): Active | Activity (MDA-MB-468): Active | Activity (MDA-MB-231 [4]): Active | Activity (MCF7): inactive

inhibition [6]: inactive | inhibition [7]: Active
Structure (SMILES): Cc1cc(C(=O)O)ccc1N(Cc1ccc(C2CCCCC2)cc1)C(=O)CN(C)S(=O)(=O)c1c(F)c(F)c(F)c(F)c1F
Activity (MDA-MB-231 [3]): Active | Activity (MDA-MB-468): Active | Activity (MCF7): inactive | Activity (MDA-MB-231 [8]): Active | Activity (MDA-MB-231 [9]): Active

inhibition [15]: Active | inhibition [16]: inactive | inhibition [17]: Active
Structure (SMILES): C[C@@H](C(=O)N(Cc1ccc(C2CCCCC2)cc1)c1ccc(C(=O)O)c(O)c1)N(C)S(=O)(=O)c1c(F)c(F)c(F)c(F)c1F

inhibition [19]: Active | inhibition [7]: Active | inhibition [20]: inactive | inhibition [21]: inactive | inhibition [22]: inactive
Structure (SMILES): C[C@H](C(=O)N(Cc1ccc(C2CCCCC2)cc1)c1ccc(C(=O)O)cc1Cl)N(C)S(=O)(=O)c1c(F)c(F)c(F)c(F)c1F
Activity (MDA-MB-231 [3]): Active | Activity (MDA-MB-468): Active | Activity (MCF7): inactive | Activity (MDA-MB-231 [8]): Active | Activity (MDA-MB-231 [9]): Active

inhibition [6]: Active | inhibition [15]: Active | inhibition [16]: inactive | inhibition [17]: inactive | inhibition [23]: Active | p-STAT3(Y705) reduction (qualitative call) [1]: Active | inhibition [2]: Active | inhibition [24]: Active | inhibition [25]: Active | inhibition [26]: Active
Structure (SMILES): C[C@H](C(=O)N(Cc1ccc(C2CCCCC2)cc1)c1ccc(C(=O)O)c(O)c1)N(C)S(=O)(=O)c1c(F)c(F)c(F)c(F)c1F [listing 2 of 2 here]
Activity (Homo sapiens [27]): Active | Activity (Homo sapiens [28]): Active | Activity (Homo sapiens [29]): Active

The remaining lines, values behind:

Structure (SMILES): C[C@H](C(=O)N(Cc1ccc(C2CCCCC2)cc1)c1ccc(C(=O)O)c(O)c1)N(C)S(=O)(=O)c1c(F)c(F)c(F)c(F)c1F [listing 1 of 2 here]
Activity [5]: Non-Toxic

Structure (SMILES): O=C(O)c1ccc(N(Cc2ccc(C3CCCCC3)cc2)C(=O)[C@@H]2CCCN2S(=O)(=O)c2c(F)c(F)c(F)c(F)c2F)c(F)c1
half-life [10]: 54 min | half-life [11]: 26 min | Papp A→B [12]: 0.1 ×10⁻⁶ cm/s

Structure (SMILES): CN(CC(=O)N(Cc1ccc(C2CCCCC2)cc1)c1ccc(C(=O)NO)cc1)S(=O)(=O)c1c(F)c(F)c(F)c(F)c1F
solubility [13]: 0.3 µg/mL (≈ 0.48 µM) | solubility [14]: 74 µg/mL (≈ 118 µM) | half-life [10]: ≥ 17 min | half-life [11]: ≥ 17 min

Structure (SMILES): CN(CC(=O)N(Cc1ccc(C2CCCCC2)cc1)c1ccc(C(=O)O)cc1)S(=O)(=O)c1c(F)c(F)c(F)c(F)c1F
solubility [13]: 7.6 µg/mL (≈ 12.4 µM) | solubility [14]: 14 µg/mL (≈ 22.9 µM) | half-life [10]: ≥ 17 min | half-life [11]: ≥ 17 min

Structure (SMILES): CN(CC(=O)N(Cc1ccc(C2CCCCC2)cc1)c1ccc(C(=O)O)cc1Cl)S(=O)(=O)c1c(F)c(F)c(F)c(F)c1F
IC50 [18]: 8.6 to 14.4 µM | inhibition [7]: Active | Activity (MDA-MB-231 [3]): Active | Activity (MDA-MB-468): Active | Activity (MCF7): inactive | Activity (MDA-MB-231 [8]): Active | Activity (MDA-MB-231 [9]): Active

Structure (SMILES): O=C([O-])c1ccc(N(Cc2ccc(C3CCOCC3)cc2)C(=O)[C@H]2CCCN2S(=O)(=O)c2c(F)c(F)c(F)c(F)c2F)cc1O.[Na+]
solubility [13]: 123 µg/mL | solubility [14]: 117 µg/mL | Papp A→B [12]: 0.2 ×10⁻⁶ cm/s
